An excerpt weighted towards active compounds, which were near 6.6% of everything screened.
HUVEC prolif 384 – inhibitors of HUVEC proliferation, primary screen, cell-based, 384-well | CellTiter-Glo luminescence, 72 h; stronger effect = lower value | viability, % at 10 µM (by protocol) | actives 1.1% (n = 86,000);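 active = viability at or below 30%; inactive = viability above 30%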;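 note: 100% = median luminescence of DMSO-only cell control wells on each plate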
Lung fibro prol – antiproliferative effect on LL 47 fibroblasts – human, LL 47 cells, CellTiter-Glo luminescence, primary screen; LL 47 human lung fibroblast viability, ATP luminescence; stronger effect = lower value; viability, % at 10 µM; actives 1.1% (n = 85,000); AID 719, 2007;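 active = viability at or below 50% in the single dose screen; inactive = viability above 50%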;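 note: compound exposure lasted 72 h before the ATP readout; 100% = median luminescence of untreated cell-only wells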
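Test system: LL 47 human lung fibroblasts / Incubation: 72 h compound exposure at 37 °C after overnight plating / Technique: luminescent ATP detection, CellTiter-Glo / Compound dosing: 0.1% DMSO in all compound wells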
H69AR inhibit – proliferation blockers of H69AR lung cancer cells, primary screen, cell-based, human, 86K library; H69AR lung tumor viability, ATP luminescence, 72 h; stronger effect = lower value; viability, % at 10 µM; actives 6% (n = 85,000); AID 598, 2007;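 active = viability at or below 40%; inactive = viability above 40%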;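 note: multidrug resistant small cell line overexpressing MRP-1 efflux transporter; 100% = mean luminescence of untreated control wells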
Jurkat tox 60K – cytotoxicity toward Jurkat T cells, primary screen, cytotoxicity control, cell-based, Jurkat E6.1, 60K MLSMR library. inhibition, % at 4 µM. actives 1.2% (n = 56,000). Jurkat E6.1 viability, ATP luminescence, 48 h. AID 463, 2006;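 active = inhibition above the mean inhibition of all tested compounds plus 3 SD, cut at about 28% in these data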
The depositor's hits bear a star; x = no result given.

SMILES	HUVEC prolif 384	Lung fibro prol	H69AR inhibit	Jurkat tox 60K
Cc1ccc(C2CC(=O)Nc3cc4c(cc32)OCCO4)s1 (centres undefined)	85	83	53	13
COCCCN(C(=O)Nc1ccccc1)C(C)c1ccncc1 (centres undefined)	93	105	100	-6
O=C(CSc1cccc2cccnc12)N1CCCC1	64	18*	0.0*	1
Cc1cccc2cc3c(N)c(C(=O)N4CCOCC4)sc3nc12	62	64	18*	76*
COc1ccc(-n2nc(C(=O)Nc3ccc(OC)c(OC)c3)c3c4ccccc4n(C)c3c2=O)cc1	30	77	9.2*	x
CC(=O)N(CCO)Cc1cc2cc(C)cc(C)c2[nH]c1=O	97	106	98	5
CCc1ccc(NC(=O)CSc2nc3cc(C(=O)OC)ccc3c(=O)n2CC2CCCO2)cc1 (centres undefined)	48	36*	3.5*	x
COCCCNC(=O)c1c(NC(=O)C2COc3ccccc3O2)sc2c1CCCC2 (centres undefined)	77	101	35*	x
COc1ccc(O)c(-c2cc(-c3cccc(Br)c3)n[nH]2)c1	43	96	36*	-3
CC(C)Oc1ccccc1C1CC(=O)Nc2cc3c(cc21)OCCO3 (centres undefined)	55	55	27*	98*
COc1ccc(-c2n[nH]c(C)c2-c2cc(OC)ccc2O)cc1	95	99	99	x
Cc1nn(C)cc1/C=C/C(=O)c1cccs1	102	103	39*	x
Cc1cc(-c2nn3c(-c4ccccc4)nnc3s2)c2ccccc2n1	77	99	77	12
COc1ccc(Cl)cc1NC(=O)c1cccnc1	108	104	100	-2
CCCCC1CC1C(=O)Nc1ccc(OC)c(OC)c1 (centres undefined)	80	100	80	x
Clc1ccc(-n2ncc3c(NCCCn4ccnc4)ncnc32)cc1	96	91	80	x
O=C(NNC1=C(C(=O)C(F)(F)F)CCC1)c1ccc(Cl)cc1	50	71	45	x
COc1ccc(NC(=O)/C(C#N)=C\c2cc(C)n(-c3ccc(Oc4ccc([N+](=O)[O-])cn4)cc3)c2C)cc1	68	63	33*	x
Fc1ccc(COc2ccc(/C=N/n3cnnc3)cc2)cc1	112	105	88	7
CC(C)(C)CC(C)(C)NCC(O)COc1c(F)cc(Br)cc1F (centres undefined)	99	76	9.7*	x
CCOC(=O)c1c(CN2CCCCC2)n(C)c2cc(Br)c(OC)cc12	59	94	77	-1
COc1cc(C=C(C(C)=O)C(C)=O)ccc1O	89	99	91	x
CCN(CC)c1nc(N)c2c(N)nc3c(c2c1C#N)CC(c1ccccc1)O3 (centres undefined)	72	86	59	4
CCOC(=O)N1CCN(c2nc(C)c3c(n2)CC(C)CC3=O)CC1 (centres undefined)	106	98	x	-5
O=C(NC1CCCCC1)c1cccc(COCC(F)(F)F)c1	97	97	98	x
SMILES	HUVEC prolif 384	Lung fibro prol	H69AR inhibit	Jurkat tox 60K
CN1/C(=C/C(=O)c2cccs2)Sc2ccccc21	74	90	47	x
CC(=O)N1CCc2c(sc(NC(=O)c3ccc(S(=O)(=O)N(C)C)cc3)c2C#N)C1	94	97	85	0
c1ccc2c(c1)oc1c(NCCCn3ccnc3)ncnc12	86	106	87	3
CCc1nnc2n1N=C(c1ccc(OC)cc1)CS2	73	86	19*	x
CCC(C)Nc1nc2c(c(=O)n(C)c(=O)n2C)n1Cc1ccc(Cl)cc1 (centres undefined)	x	x	x	3
COc1cccc(N/C(SC)=C(/C#N)C(N)=O)c1	80	95	28*	x
COc1ccc(NS(=O)(=O)c2cc(C)ccc2C)cc1	62	78	13*	74*
O=S(=O)(Nc1nc2ccc(S(=O)(=O)N3CCCC3)cc2s1)c1ccc(F)cc1	78	103	78	x
CCOC(=O)N1CCN(c2c(F)cc3[nH]c(=S)[nH]c3c2Br)CC1	78	60	8.9*	85*
CCCCCCC(=O)N1CCC(c2nc3c(nnn3Cc3ccccc3Cl)c(=O)[nH]2)CC1	84	96	34*	4
O=C(C1CC1)N1CCC(c2nc(-c3ccc(S(=O)(=O)NCC4CCCO4)cc3)no2)CC1 (centres undefined)	103	96	91	52*
CN(C)c1ccc(CNc2ccc3c(c2)ncn3C)cc1	91	95	5.2*	x
Cc1ccc(S(=O)(=O)O/N=C2\CCCc3ccccc32)cc1	90	100	101	x
CN(Cc1cccs1)C(=O)CSc1nnnn1C	77	98	88	x
COc1cccc(CNC(=O)c2cc3oc4ccccc4c3n2C)c1OC	82	78	74	29*
Clc1ccccc1Cn1nnc2c(N3CCCC3)ncnc21	98	89	x	-5
CCOC(=O)c1cc(C)n(-c2ccc(OC)c(OC)c2)c1C	89	92	50	x
COc1ccc(-n2nc(C(=O)Nc3ccc4c(c3)OCO4)c3ccccc3c2=O)c(OC)c1	72	94	7.0*	2
COc1ccc(OC)c(-n2nnnc2SCC(=O)Nc2ccc(C(=O)N3CCCCC3)cc2)c1	98	93	86	13
CCc1nc(SCCO)c2oc3ccccc3c2n1	89	91	90	-8
Cc1sc(NC(=O)CSc2nnc(COc3ccc(Cl)cc3)n2C)c(C#N)c1C	60	87	31*	-7
COc1ccc(-c2cc(-c3ccc(OC)cc3)c(C#N)c(SC)n2)cc1	73	100	64	x
Cc1cc(NC(=O)C23CCC(C)(c4nc5cc(Cl)c(Cl)cc5nc42)C3(C)C)no1 (centres undefined)	86	99	83	-3
COc1ccc(Nc2oc(COc3ccccc3F)nc2C#N)cc1	87	93	5.4*	-14
O=Cc1ccc2noc(-c3ccc(Cl)cc3)c2c1	81	105	39*	x
SMILES	HUVEC prolif 384	Lung fibro prol	H69AR inhibit	Jurkat tox 60K
CS(=O)(=O)NCCOc1ccc(S(=O)(=O)N2CCCc3ccccc32)cc1	79	62	77	3
O=C(C(Cc1ccccc1)n1cccc1)N1CCN(c2ccccc2)CC1 (centres undefined)	116	92	94	x
Cc1ccccc1-c1nnc2c3ccccc3c(C)nn12	80	94	91	x
COc1ccccc1N1CCN(C(=O)COc2ccc(Cl)cc2Br)CC1	68	97	17*	7
Nc1nc2sc3c(c2cc1C(=O)N1CCOCC1)CCCC3	99	91	88	-2
O=C(NC1CCCC1)c1cnn2c(C(F)(F)F)cc(-c3ccc4c(c3)OCO4)nc12	28*	84	17*	1
CN1CCc2c(sc3c2C(=O)NC(c2ccc(-c4cccc(Cl)c4)o2)N3)C1 (centres undefined)	48	94	3.3*	-2
CC1CCc2ccc(F)cc2N1S(=O)(=O)c1cccs1 (centres undefined)	83	89	27*	6
CCOc1ccc(-c2cc3nc(C4CCN(C(=O)OC(C)(C)C)CC4)c(C(=O)O)cn3n2)cc1	x	x	x	6
COc1ccc(CCNC(=O)c2ccc3nc(-c4ccco4)c(-c4ccco4)nc3c2)cc1OC	48	102	18*	8

From PubChem BioAssay
